Measurements pooled from the literature.
Protocols differ between the studies behind these lines.
Target: Adenosine receptor A3 (ADORA3, Homo sapiens, UniProt P0DMS8)
One construct used (P0DMS8 1-318): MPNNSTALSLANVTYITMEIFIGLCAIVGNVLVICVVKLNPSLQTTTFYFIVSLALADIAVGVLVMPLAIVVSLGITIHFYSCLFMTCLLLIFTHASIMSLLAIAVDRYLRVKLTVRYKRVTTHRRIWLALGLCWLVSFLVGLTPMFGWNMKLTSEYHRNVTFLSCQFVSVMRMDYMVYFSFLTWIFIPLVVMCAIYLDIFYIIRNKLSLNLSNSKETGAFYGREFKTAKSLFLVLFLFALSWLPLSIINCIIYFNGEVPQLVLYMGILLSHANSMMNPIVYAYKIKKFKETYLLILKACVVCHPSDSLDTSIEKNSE

With `CC(C)=CCNc1ncnc2c1ncn2[C@@H]1O[C@H](CO)[C@@H](O)[C@H]1O` the Ki was 159 nM (ligand displacement; radioligand; cell membranes).
`CN1CCCn2c1nc1c2c(=O)n(C)c(=O)n1C` has a Ki of over 10000 nM (ligand displacement; radioligand; cell membranes).
For `CNC(=O)[C@@]12C[C@@H]1[C@@H](n1cnc3c(NCc4cn(-c5ccc(C(=O)NCCCF)cc5)nn4)nc(Cl)nc31)[C@H](O)[C@@H]2O`, the Ki was 36.7 nM (ligand displacement; radioligand; cell membranes).
`CCCCn1c(=O)c2[nH]c(C34CC5CC(CC3C5)C4)nc2n(CCCO)c1=O` gave a Ki of over 1000 nM (ligand displacement; radioligand; cell membranes).
`O[C@@H]1[C@H](O)[C@@H]2C[C@@H]2[C@H]1n1cnc2c(NCc3cn(C45CC6CC(CC(C6)C4)C5)nn3)nc(Cl)nc21` gave a Ki of 2190 nM (ligand displacement; radioligand; cell membranes).
With `CCCCCN1CCCn2c1nc1c2c(=O)n(C)c(=O)n1C` the Ki was over 10000 nM (ligand displacement; radioligand; cell membranes).
With `Nc1nc2c(cnn2CCc2ccccc2)c2nc(-c3ccco3)nn12` the Ki was 158 nM (ligand displacement in cells; BRET).
The Ki of `O=C(NCCC(c1ccccc1)c1ccccc1)[C@H]1S[C@@H](n2cnc3c(NCc4cccc(I)c4)ncnc32)[C@H](O)[C@@H]1O` is reported as 116 nM (ligand displacement; radioligand).
`CCNC(=O)C1OC(n2cnc3c(N)nc(NN=CC4CCC=CO4)nc32)C(O)C1O` (stereo not shown) gave a Ki of 16 nM (ligand displacement; radioligand).
The Ki of `NC1C(O)C(n2cnc3c(NCc4cccc(I)c4)ncnc32)C2CC12` (stereo not shown) is reported as 5460 nM (ligand displacement; radioligand; cell membranes).
For `CCCN1CCCn2c1nc1c2c(=O)n(C)c(=O)n1C`, the Ki was over 10000 nM (ligand displacement; radioligand; cell membranes).
`CNC(=O)[C@@]12C[C@@H]1[C@@H](n1cnc3c(NCc4cccc(Cl)c4)nc(C#Cc4cccc(C(=O)NCCOCCOCCOCCOCCOCCOCCC(=O)N5CCC(c6ccc(-c7cc(C(=O)O)cc8cc(-c9ccc(C(F)(F)F)cc9)ccc78)cc6)CC5)c4)nc31)[C@H](O)[C@@H]2O` has a Ki of 3.6 nM (ligand displacement in cells; radioligand).
With `OC[C@@]12C[C@@H]1[C@@H](n1cnc3c(NC(C4CCCC4)C4CCCC4)nc(Cl)nc31)[C@H](O)[C@@H]2O` the Ki was 4380 nM (ligand displacement; radioligand).
For `Nc1nc2ccc(Cl)cc2c2nc(-c3ccco3)nn12`, the Ki was 7.59 nM (ligand displacement in cells; BRET).
With `COCCOc1ccc(N2CCN(CCn3ncc4c3nc(N)n3nc(-c5ccco5)nc43)CC2)cc1` the Ki was over 1000 nM (ligand displacement; radioligand; cell membranes).
`CNC(=O)[C@@]12C[C@@H]1[C@@H](n1cnc3c(NCc4cn(C56CC7CC(CC(C7)C5)C6)nn4)nc(Cl)nc31)[C@H](O)[C@@H]2O` gave a Ki of 38.1 nM (ligand displacement; radioligand; cell membranes).
